ChEMBL document CHEMBL1135780, “6-Chloro-3-alkylamino-4H-thieno[3,2-e]-1,2,4-thiadiazine 1,1-dioxide derivatives potently and selectively activate ATP sensitive potassium channels of pancreatic beta-cells” (J Med Chem, 2002)

Legend:
Rattus norvegicus [1] = species on record: Rattus norvegicus; assay: Inhibition of glucose-stimulated insulin release from Wistar rat islets; type: functional
Outline: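 Isolated rat islets held overnight in RPMI, 10% FCS, 11 mM glucose, then 10 islets/well overnight in DMEM, 10% FCS, 3 mM glucose. Run like the βTC6 assay (60 min NN buffer preincubation, 3 h with 22 mM glucose and serial dilutions) without IBMX. Insulin by in-house ELISA.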

Beta-TC6 [2] = assay: Ability to inhibit the release of insulin from the mouse beta-TC6 cell line; type: functional, cell-based
Outline: (§1)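 βTC6 cells, 5 × 10⁴/well, grown 3 days in DMEM + 10% FCS, 11 mM glucose, 20 mM Hepes. Washed twice in NN buffer with 0.1% BSA, preincubated 60 min, then 3 h with 22 mM glucose, 0.1 mM IBMX and serial compound dilutions. Insulin in supernatant measured by in-house ELISA (guinea pig anti-insulin, rat insulin standard). Reference compound as positive control.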

[3] = Acid dissociation constant was determined; type: ADME
Outline: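 Potentiometric titration from pH 2 to 10.5 in 80% MeOH cosolvent. Three titrations on the same sample, with 0.15 M KCl added before the second. psKa values extrapolated to 0% cosolvent by Yasuda–Shedlovsky.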

[4] = tested on: βTC6 cells (Mus musculus); assay: Inhibition of glucose-stimulated insulin release from βTC6 cells
[5] = molecular target: T1, Sulfonylurea receptor 1, Kir6.2 (Homo sapiens, UniProt Q09428+Q14654); assay: Inhibition of [3H]glibenclamide binding to HEK293 cells co-expressing human Sulfonylurea receptor SUR1 and Inward rectifier K+ channel Kir6.2 at high affinity state with 2 mM MgATP; type: cell-based
T1 sequence (Q14654 whole entry): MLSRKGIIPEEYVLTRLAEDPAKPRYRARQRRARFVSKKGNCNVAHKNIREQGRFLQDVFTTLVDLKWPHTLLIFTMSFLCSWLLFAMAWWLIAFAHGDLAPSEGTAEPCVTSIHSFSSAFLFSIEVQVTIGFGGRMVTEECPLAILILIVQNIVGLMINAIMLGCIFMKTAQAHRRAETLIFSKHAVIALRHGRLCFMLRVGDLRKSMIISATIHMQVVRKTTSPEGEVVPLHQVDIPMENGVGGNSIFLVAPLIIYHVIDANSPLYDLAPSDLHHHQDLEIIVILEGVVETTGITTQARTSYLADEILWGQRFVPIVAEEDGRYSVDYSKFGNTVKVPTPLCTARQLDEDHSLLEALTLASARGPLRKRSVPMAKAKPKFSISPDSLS
T1 sequence (Q09428 whole entry): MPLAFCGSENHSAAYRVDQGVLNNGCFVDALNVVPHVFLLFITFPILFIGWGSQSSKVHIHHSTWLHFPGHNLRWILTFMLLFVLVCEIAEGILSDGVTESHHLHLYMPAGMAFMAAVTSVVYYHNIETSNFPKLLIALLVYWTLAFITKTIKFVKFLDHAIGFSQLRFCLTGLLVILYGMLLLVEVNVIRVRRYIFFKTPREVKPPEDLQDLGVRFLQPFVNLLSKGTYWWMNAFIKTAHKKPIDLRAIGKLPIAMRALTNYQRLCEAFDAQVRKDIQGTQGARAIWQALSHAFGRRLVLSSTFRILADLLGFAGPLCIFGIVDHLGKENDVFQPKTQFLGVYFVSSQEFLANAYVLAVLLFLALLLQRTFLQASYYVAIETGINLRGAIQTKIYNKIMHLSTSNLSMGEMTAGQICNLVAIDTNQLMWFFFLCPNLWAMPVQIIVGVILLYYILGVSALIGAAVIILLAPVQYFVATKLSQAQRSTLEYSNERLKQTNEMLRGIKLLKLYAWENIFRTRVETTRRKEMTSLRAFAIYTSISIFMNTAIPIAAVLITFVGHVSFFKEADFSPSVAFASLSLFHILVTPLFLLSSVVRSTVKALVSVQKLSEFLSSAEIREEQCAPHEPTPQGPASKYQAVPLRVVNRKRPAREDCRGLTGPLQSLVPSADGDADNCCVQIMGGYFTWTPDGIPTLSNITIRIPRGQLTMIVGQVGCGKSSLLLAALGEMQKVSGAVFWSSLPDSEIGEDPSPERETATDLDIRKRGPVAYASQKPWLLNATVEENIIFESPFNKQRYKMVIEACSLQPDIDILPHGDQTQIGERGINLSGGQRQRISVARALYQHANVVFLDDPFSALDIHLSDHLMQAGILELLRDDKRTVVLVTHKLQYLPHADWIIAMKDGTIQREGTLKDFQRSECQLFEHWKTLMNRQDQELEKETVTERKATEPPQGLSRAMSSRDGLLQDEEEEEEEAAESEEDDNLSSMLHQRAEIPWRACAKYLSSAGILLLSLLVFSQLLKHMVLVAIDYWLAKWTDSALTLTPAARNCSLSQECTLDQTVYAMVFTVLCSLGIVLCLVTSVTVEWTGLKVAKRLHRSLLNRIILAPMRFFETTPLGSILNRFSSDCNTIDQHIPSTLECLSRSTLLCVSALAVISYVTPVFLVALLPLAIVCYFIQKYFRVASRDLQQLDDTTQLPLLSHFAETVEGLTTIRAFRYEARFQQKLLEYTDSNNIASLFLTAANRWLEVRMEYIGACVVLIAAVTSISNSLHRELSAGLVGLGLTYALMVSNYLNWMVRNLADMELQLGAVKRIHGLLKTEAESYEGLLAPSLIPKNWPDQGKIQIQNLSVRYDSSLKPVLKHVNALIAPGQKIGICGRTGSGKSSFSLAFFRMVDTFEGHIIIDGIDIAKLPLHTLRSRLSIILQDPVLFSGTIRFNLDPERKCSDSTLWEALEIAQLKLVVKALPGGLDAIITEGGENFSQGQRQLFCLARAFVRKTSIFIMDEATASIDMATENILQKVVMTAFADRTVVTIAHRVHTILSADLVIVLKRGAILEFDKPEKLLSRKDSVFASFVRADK

Rattus norvegicus [6] = species on record: Rattus norvegicus; assay: Reduction in plasma insulin in 30 min post-injection in rat; type: functional; parameters: concentration or dose not given beside the values
Outline: (§2)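 Postprandial male Sprague–Dawley rats, 280–320 g, under Hypnorm/Dormicum at 37 °C. 3 mg/kg iv bolus over 20 s via jugular cannula (0.3 mg/kg for one compound), dissolved in 0.15% NaOH and saline. Blood taken every 5–10 min from 15 min pre- to 30 min postinjection. Plasma insulin by ELISA, as % reduction from pre-dose level. 2–4 animals.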

Rattus norvegicus [7] = species on record: Rattus norvegicus; assay: Maximum reduction in plasma insulin in rat; type: functional; outline: as §2
[8] = Oral bioavailability in rat (Sprague-Dawley); type: ADME, organism-based; conditions: Sprague-Dawley, in vivo
Outline: (§3)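 Cassette dosing, two compounds per cassette, in Sprague–Dawley rats of about 180 g, n = 2. iv doses 0.5 or 0.89 mg/kg; oral doses 1.89 or 2.0 mg/kg. Vehicle 0.1 M potassium phosphate pH 8.0, or PEG 300 based. Heart-puncture sampling, one rat per point. Plasma levels by LC/MS/MS; noncompartmental analysis.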

Beta-TC6 [9] = assay: Percentage insulin release in vitro in beta-TC6 cells; type: functional; conditions: Mus musculus; outline: as §1
Rattus norvegicus [10] = species on record: Rattus norvegicus; assay: Ability to relax phenylephrine-contracted rat aorta rings; type: functional
Rattus norvegicus [11] = species on record: Rattus norvegicus; assay: Maximum change in MAP in rat; type: functional
Outline: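 Anaesthetized male Sprague–Dawley rats given 3 mg/kg iv bolus (0.3 mg/kg for one compound) in 0.15% NaOH/saline via jugular cannula. Maximal percent change in mean arterial pressure over 5 min after dosing; mean ± SEM, 2–4 animals.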

[12] = molecular target: T1, Sulfonylurea receptor 1, Kir6.2; assay: Inhibition of [3H]glibenclamide binding to HEK293 cells co-expressing human Sulfonylurea receptor SUR1 and Inward rectifier K+ channel Kir6.2 without ATP; type: cell-based
Outline: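 Membranes from HEK293 cells stably expressing human SUR1/Kir6.2 (100 µg/mL protein) incubated 1 h at 37 °C with 1 nM [3H]glibenclamide in 30 mM HEPES pH 7.4, here without MgCl2 and ATP. Nonspecific binding with 10 µM glipizide. Rapid filtration, scintillation counting; IC50 by one- or two-site sigmoid nonlinear regression.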

[13] = Changes in potassium fluxes assessed in the glucose responsive insulin-producing murine cell line beta-TC3; type: functional, cell-based, Mus musculus
Outline: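 βTC3 membrane potential read as DiBAC4(3) fluorescence at 0.01, 0.1, 1, 10 and 100 µM, four wells each. Signal normalized to each well's initial value and expressed as fractional fluorescence change over 45 min incubation. EC50 from four-parameter nonlinear fit; mean ± SEM of at least three independent experiments.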

[14] = molecular target: T1, Sulfonylurea receptor 1, Kir6.2; assay: Inhibition of [3H]glibenclamide binding to HEK293 cells co-expressing human Sulfonylurea receptor SUR1 and Inward rectifier K+ channel Kir6.2 at low affinity state with 2 mM MgATP; type: cell-based
[15] = Half life after oral administration to Sprague-Dawley rats; type: ADME, organism-based; conditions: rat, in vivo; outline: as §3
Rattus norvegicus [16] = species on record: Rattus norvegicus; assay: Effective concentration require for relaxation of rat aorta rings; type: functional
Beta-TC6 [17] = assay: Maximum inhibition of glucose stimulated insulin release from mouse beta-TC6 cells at 10 uM in vitro.; type: functional

Row | Structure (SMILES) | IC50 (Rattus norvegicus [1]) [µM] | IC50 (Beta-TC6 [2]) [µM] | pKa [3] | Emax [4] [%] | IC50 [5] [µM] | Reduction (Rattus norvegicus [6]) [%] | Reduction (Rattus norvegicus [7]) [%] | bioavailability [8] [%] | Emax (Beta-TC6 [9]) [%] | EC50 (Rattus norvegicus [10]) [µM] | Change (Rattus norvegicus [11]) [%] | IC50 [12] [µM] | EC50 [13] [µM] | IC50 [14] [µM] | half-life [15] [h] | EC50 (Rattus norvegicus [16]) [µM] | Emax at 10 µM (Beta-TC6 [17]) [%]
1 | CC[C@@H](C)NC1=NS(=O)(=O)c2sc(Cl)cc2N1 | 0.06 | 0.24 | 8.54 | 82 | 0.64 | 94 | 97 | 90 | 82 | 70 | -17 | 487 | 0.3 | 224 | 2.72 |  | 
2 | CNC1=NS(=O)(=O)c2sc(Cl)cc2N1 |  | 21.2 |  |  |  |  |  |  |  | 17.3 |  |  | > 100 |  |  | 17.3 | 35
